# Measurements from ChEMBL document CHEMBL4619772 (J Med Chem, 2020).
# Key:
# [1] = system: A549; assay: Inhibition of pseudotyped HIV/MARV GP infected in human A549 cells assessed as reduction in virus entry at 12.5 uM measured after 48 hrs by luciferase reporter gene assay relative to control; format: cell-based; conditions: Marburgvirus
# Procedure, shortened: (§1)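 Low-passage A549 cells are infected with HIV-based pseudovirions carrying EBOV or MARV GP and a luciferase reporter, with or without compound at 12.5 μM. […] Toremifene is the positive control.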
# [2] = system: A549; assay: Inhibition of pseudotyped HIV/EBOV GP infected in human A549 cells assessed as reduction in virus entry at 12.5 uM measured after 48 hrs by luciferase reporter gene assay relative to control; format: cell-based; conditions: Ebolavirus; procedure, shortened: as §1
# [3] = Inhibition of pseudotyped HIV/EBOV GP infected in human A549 cells assessed as reduction in virus entry measured after 48 hrs by luciferase reporter gene assay; format: cell-based, Ebolavirus; conditions: Orthoebolavirus, A549, 48 h
# [4] = Selectivity index, ratio of CC50 for human A549 cells to EC50 for HIV/EBOV-GP infected in human A549 cells; format: toxicity, cell-based; conditions: read-out: Ratio CC50/EC50
# Procedure, shortened: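 Ratio CC50/EC50. CC50 is A549 cytotoxicity by CellTiter 96 aqueous nonradioactive cell proliferation assay.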
# [5] = Inhibition of pseudotyped HIV/MARV GP infected in human A549 cells assessed as reduction in virus entry measured after 48 hrs by luciferase reporter gene assay; format: cell-based, Marburgvirus; conditions: Orthomarburgvirus, A549, 48 h
# [6] = Metabolic stability in Sprague-Dawley rat pooled plasma assessed as parent compound remaining at 20 uM after 60 mins by HPLC analysis; format: ADME, cell-free; conditions: read-out: Stability
# Procedure, shortened: (§2)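 Stability is reported as % of compound remaining after 60 min incubation in plasma or liver microsomes, relative to t0.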
# [7] = system: Marburgvirus; assay: Antiviral activity against Marburg virus Lake Victoria, 2005 Angola infected in human HeLa cells pretreated for 1 hr followed by virus infection measured after 24 hrs by Hoechst staining-based immunofluorescence assay; format: functional, organism-based, Lake Victoria marburgvirus; conditions: Orthomarburgvirus, Angola2005, HeLa
# [8] = Metabolic stability in human pooled plasma assessed as parent compound remaining at 20 uM after 60 mins by HPLC analysis; format: ADME, cell-free; conditions: read-out: Stability; procedure, shortened: as §2
# [9] = system: Zaire ebolavirus; assay: Antiviral activity against Ebola virus 1976 Mayinga infected in human HeLa cells pretreated for 1 hr followed by virus infection measured after 24 hrs by Hoechst staining-based immunofluorescence assay; format: functional, organism-based
# [10] = Metabolic stability in human liver microsomes assessed as parent compound remaining after 60 mins in presence of NADPH by HPLC analysis; format: ADME, Microsome; conditions: read-out: Stability; procedure, shortened: as §2
# [11] = Selectivity index, ratio of CC50 for human HeLa cells to EC50 for Ebola virus 1976 Mayinga in human HeLa cells; format: toxicity, cell-based; conditions: read-out: Ratio CC50/EC50
# [12] = Metabolic stability in Fischer F344 rat liver microsomes assessed as parent compound remaining after 60 mins in presence of NADPH by HPLC analysis; format: ADME, Microsome; conditions: read-out: Stability; procedure, shortened: as §2
SMILES,inhibition [1] [%],inhibition [2] [%],EC50 [3] [µM],selectivity ratio [4],EC50 [5] [µM],other results
COC(=O)c1cccc(NC(=O)c2ccc(CN3CCCCC3)cc2)c1,0,0,,,,
O=C(c1ccc(CN2CCCCC2)cc1)N1CCc2cc(C(F)(F)F)ccc21,49.6,56.4,,,,
O=C(Nc1ccc(C(F)(F)F)cc1)c1ccc(CN2CCCCC2)cc1,79.3,89.9,3.87,9,5.7,
O=C(NCC1CCC(F)(F)CC1)c1ccc(CN2CCCCC2)cc1,23,42.9,,,,
COC(=O)c1ccc(NC(=O)c2cccc(CN3CCCCC3)c2)cc1,5.9,13,,,,
O=C(c1ccc(CN2CCCCC2)cc1)N1CC2(CC2)c2ccccc21,34.4,74.5,,,,
COC(=O)c1ccc(NC(=O)c2ccc(CN3CCOCC3)cc2)cc1,68.8,57.2,,,,
CS(=O)(=O)c1ccc(NC(=O)c2ccc(CN3CCCCC3)cc2)cc1,17.4,0,,,,
CNS(=O)(=O)c1ccc(NC(=O)c2ccc(CN3CCCCC3)cc2)cc1,3.3,0,,,,
O=C(Nc1ccc(C2CCCCC2)cc1)c1ccc(CN2CCCCC2)c(F)c1,71,96.1,0.38,382,1.33,"remaining at 1 h, 20 µM [6]: 86%; EC50 [7]: 16.6 µM; remaining at 1 h, 20 µM [8]: 87%; EC50 [9]: 1.04 µM; remaining at 1 h [10]: 28%; selectivity ratio [11]: 128; remaining at 1 h [12]: 23%"
N#CC(c1ccc(NC(=O)c2ccc(CN3CCCCC3)cc2)cc1)C1CCCC1 (stereo unspecified),94,96.8,0.73,99,1.63,
COC(=O)c1ccc(NC(=O)c2ccc(C(=O)N3CCCCC3)cc2)cc1,0,12.9,,,,
O=C(Nc1ccc(C(F)(F)F)nc1)c1ccc(CN2CCCCC2)cc1,9.4,5.4,,,,
O=C(c1ccc(CN2CCCCC2)cc1)N1CCc2ccc(C(F)(F)F)cc21,59.2,83.7,1.68,38,1.46,"remaining at 1 h, 20 µM [6]: 0%; EC50 [7]: 8.17 µM; remaining at 1 h, 20 µM [8]: 85%; EC50 [9]: 3.22 µM; remaining at 1 h [10]: 31%; selectivity ratio [11]: 39; remaining at 1 h [12]: 0%"
O=C(c1ccc(CN2CCCCC2)cc1)N1CCc2ccc(F)cc21,13.5,20.1,,,,
COC(=O)c1ccc2c(c1)CCN2C(=O)c1ccc(CN2CCCCC2)cc1,51.2,41.7,,,,
CC(c1ccc(C(=O)NCCOC2CCCCC2)cc1)N1CCCCC1 (stereo unspecified),42.5,52.4,,,,
O=C(Nc1ccc(C(F)(F)F)c(Cl)c1)c1ccc(CN2CCCCC2)cc1,98.5,99.7,2.34,9,2.05,
N#Cc1ccc(NC(=O)c2ccc(CN3CCCCC3)cc2)cc1,12.4,0,,,,
CN(C)CCOc1ccc(/C(=C(/CCCl)c2ccccc2)c2ccccc2)cc1 [TOREMIFENE],,,0.09,,,EC50 [7]: 3.25 µM; EC50 [9]: 0.67 µM

SMILES,inhibition [1] [%],inhibition [2] [%],EC50 [3] [µM],selectivity ratio [4],EC50 [5] [µM],other results
O=C(c1ccc(CN2CCCCC2)cc1)N1CCc2ccc(Cl)cc21,42.4,81.5,2.22,14,2.31,
O=C(c1ccc(CN2CCCCC2)cc1)n1ccc2ccc(C(F)(F)F)cc21,0,0,,,,
O=C(Nc1cccc(C(F)(F)F)c1)c1ccc(CN2CCCCC2)cc1,57.5,82.2,2.97,15,1.41,
O=C(NCCC1CCCCC1)c1ccc(CN2CCCCC2)cc1,27.3,90.9,2.32,25,7.74,
CC(c1ccc(C(=O)NCC2COC3(CCCCC3)O2)cc1)N1CCCCC1 (stereo unspecified),37.2,56,,,,
CS(=O)(=O)Nc1ccc(NC(=O)c2ccc(CN3CCCCC3)cc2)cc1,6.81,3.91,,,,
COC(=O)c1ccc2c(c1)CCN2C(=O)c1ccc(CN2CCCCC2)s1,0,38.9,,,,
COC(=O)c1ccc2c(c1)CCCN2C(=O)c1ccc(CN2CCCCC2)cc1,0,25.1,,,,
CC(C)c1ccc(NC(=O)c2ccc(CN3CCCCC3)cc2)cc1,67.5,93.1,2.87,10,2.1,
COC(=O)c1ccc(NC(=O)c2ccc(CN3CCCCC3)s2)cc1,27.2,33.8,,,,
O=C(Nc1ccc(N2CCC(F)(F)CC2)cc1)c1ccc(CN2CCCCC2)cc1,88.8,99.7,0.82,69,1.88,
O=C(Nc1ccc(C(F)(F)F)cc1)c1ccc(CN2CCCCC2)s1,70,80.2,5.6,9,3.65,
O=C(Nc1ccc(Cl)c(C(F)(F)F)c1)c1ccc(CN2CCCCC2)cc1,98.2,99.6,1.52,7,1.24,
CC(c1ccc(C(=O)N2CCc3ccc(C(F)(F)F)cc32)cc1)N1CCCCC1 (stereo unspecified),76.9,95.6,1.56,21,1.73,
CC1(C)CN(C(=O)c2ccc(CN3CCCCC3)cc2)c2ccccc21,21.4,87.3,2.22,33,2.9,
COC(=O)c1ccc(NC(=O)c2ccc(CN3CCN(C)CC3)cc2)cc1,30.3,29.4,,,,
O=C(O)c1ccc(NC(=O)c2ccc(CN3CCCCC3)cc2)cc1,10.3,3.12,,,,
O=C(Nc1ccc(C2CCCCC2)cc1)c1ccc(CN2CCCCC2)cc1,73.4,98.1,0.99,101,0.96,
O=C(Nc1ccc(C2CC2)cc1)c1ccc(CN2CCCCC2)cc1,66.2,74.3,4.57,22,2.65,
